Experiments:
Adenosine receptor A2b = biological target: T1, Adenosine receptor A2b (Homo sapiens, UniProt P29275); experiment: Inhibition of 100 nM-NECA stimulation of cAMP levels in human adenosine A2b receptor expressing CHO cells; type: cell-based
T1 sequence (P29275 whole entry): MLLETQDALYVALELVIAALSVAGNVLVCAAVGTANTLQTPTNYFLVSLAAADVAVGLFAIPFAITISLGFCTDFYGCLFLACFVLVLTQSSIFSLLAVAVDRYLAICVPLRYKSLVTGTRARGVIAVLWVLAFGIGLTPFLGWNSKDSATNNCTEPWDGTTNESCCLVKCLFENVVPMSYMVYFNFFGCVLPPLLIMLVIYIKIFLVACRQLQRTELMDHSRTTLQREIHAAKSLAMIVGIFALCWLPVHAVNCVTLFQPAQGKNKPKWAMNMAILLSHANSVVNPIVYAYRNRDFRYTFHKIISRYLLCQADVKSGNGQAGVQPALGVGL
Summary of the method: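 CHO cells stably transfected with human A2B receptor, grown in DMEM/F12 with 10% FCS and G418, 37 °C. Cells trypsinised and suspended at 1 × 10⁶ cells/assay in pH 7.4 buffer with 2 IU/ml adenosine deaminase and Ro 20-1724. Preincubated 10 min at 37 °C, then challenged with 100 nM NECA. Stopped with cold 6% TCA. cAMP measured by competitive binding to [³H]cAMP with adrenal binding protein. IC50 from sigmoid nonlinear regression.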

Adenosine receptor A1 = biological target: T2, Adenosine receptor A1 (Homo sapiens, UniProt P30542); experiment: Inhibition of [3H]DPCPX binding to human adenosine A1 receptor expressed in CHO cells; (n=3 - 6); type: cell-based
T2 sequence (P30542 whole entry): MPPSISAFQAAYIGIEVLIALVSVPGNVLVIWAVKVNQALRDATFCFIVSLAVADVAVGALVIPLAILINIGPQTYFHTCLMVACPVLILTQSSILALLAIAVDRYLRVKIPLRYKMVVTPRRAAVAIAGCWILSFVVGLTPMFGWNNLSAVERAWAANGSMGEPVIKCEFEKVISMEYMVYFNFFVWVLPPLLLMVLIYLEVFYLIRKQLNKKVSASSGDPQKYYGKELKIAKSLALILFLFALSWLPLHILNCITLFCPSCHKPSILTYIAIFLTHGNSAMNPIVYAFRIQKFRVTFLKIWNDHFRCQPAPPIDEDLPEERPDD
Summary of the method: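 Membranes from human A1-transfected CHO cells, pretreated with adenosine deaminase 3 IU/ml for 30 min at 37 °C. 50 µg protein incubated 120 min at 25 °C in 50 mM Tris HCl pH 7.4 with 1 nM [³H]DPCPX and 6–8 concentrations of test ligand. Nonspecific binding defined with 10 µM CHA. Separated by GF/B filtration, counted by scintillation. Ki via Cheng–Prusoff.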

Adenosine receptor A2a [1] = biological target: T3, Adenosine receptor A2a (Homo sapiens, UniProt P29274); experiment: Percent inhibition of [3H]ZM-241385 binding to human adenosine 2Aa receptor expressed in CHO cells; (n=3 - 6); type: cell-based; parameters: concentration or dose not given beside the values; settings: concentration not given here
T3 sequence (P29274 whole entry): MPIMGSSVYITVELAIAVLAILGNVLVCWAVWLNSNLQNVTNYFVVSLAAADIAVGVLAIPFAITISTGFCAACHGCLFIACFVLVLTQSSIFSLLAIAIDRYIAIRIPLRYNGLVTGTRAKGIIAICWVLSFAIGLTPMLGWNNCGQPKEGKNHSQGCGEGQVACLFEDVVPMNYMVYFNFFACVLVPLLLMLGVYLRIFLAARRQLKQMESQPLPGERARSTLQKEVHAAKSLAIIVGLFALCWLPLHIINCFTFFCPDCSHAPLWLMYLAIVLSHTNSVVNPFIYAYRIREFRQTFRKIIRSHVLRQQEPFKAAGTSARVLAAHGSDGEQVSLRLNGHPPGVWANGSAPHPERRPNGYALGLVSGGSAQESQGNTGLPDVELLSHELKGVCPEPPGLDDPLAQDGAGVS

[2] = biological target: T4, Adenosine receptor A2b (Homo sapiens) (UniProt P29275); experiment: Percent inhibition of human adenosine A2b receptor expressed in CHO cells; type: cell-based; parameters: concentration or dose not given beside the values; settings: concentration not given here
T4 sequence (whole entry): T1 sequence (P29275 whole entry)

Adenosine receptor A3 [3] = biological target: T5, Adenosine receptor A3 (Homo sapiens, UniProt P0DMS8); experiment: Inhibition of [3H]MRE3008-F20 binding to human adenosine A3 receptor expressed in CHO cells; (n=3 - 6); type: cell-based
T5 sequence (P0DMS8 whole entry): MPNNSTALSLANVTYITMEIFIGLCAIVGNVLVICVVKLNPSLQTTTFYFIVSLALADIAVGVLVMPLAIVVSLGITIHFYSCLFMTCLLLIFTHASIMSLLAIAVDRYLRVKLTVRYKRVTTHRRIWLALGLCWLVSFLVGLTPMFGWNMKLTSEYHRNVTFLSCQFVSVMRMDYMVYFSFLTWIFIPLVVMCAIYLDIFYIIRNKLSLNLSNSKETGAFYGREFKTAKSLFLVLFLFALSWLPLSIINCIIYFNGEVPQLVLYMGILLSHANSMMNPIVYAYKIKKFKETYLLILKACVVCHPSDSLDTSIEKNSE

Adenosine receptor A2a [4] = biological target: T3, Adenosine receptor A2a; experiment: Inhibition of [3H]ZM-241385 binding to human adenosine A2a receptor expressed in CHO cells; (n=3 - 6); type: cell-based
Summary of the method: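 Membranes from human A2A-transfected CHO cells, pretreated with adenosine deaminase. 50 µg protein incubated 60 min at 4 °C in 50 mM Tris HCl, 10 mM MgCl₂, pH 7.4 with [³H]ZM241385 and 6–8 concentrations of test ligand. Nonspecific binding defined with 1 µM ZM241385. Separated by filtration, counted by scintillation. Ki via Cheng–Prusoff.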

[5] = biological target: T6, Adenosine receptor A1 (Homo sapiens) (UniProt P30542); experiment: Percent inhibition [3H]DPCPX binding to human adenosine A1 receptor expressed in CHO cells; (n=3 - 6); type: cell-based; parameters: concentration or dose not given beside the values; settings: concentration not given here
T6 sequence (whole entry): T2 sequence (P30542 whole entry)

Adenosine receptor A3 [6] = biological target: T5, Adenosine receptor A3; experiment: Inhibition of cAMP accumulation in human adenosine A3 receptor assay as inhibition of Cl-IB-MECA; type: functional
[7] = biological target: T6, Adenosine receptor A1 (Homo sapiens); experiment: Percentage inhibition of [3H]DPCPX binding to human adenosine A1 receptor expressed in CHO cells; (n=3 - 6); type: cell-based; settings: concentration not given here

Row | SMILES | IC50 (Adenosine receptor A2b) [µM] | Ki (Adenosine receptor A1) [µM] | inhibition (Adenosine receptor A2a [1]) [%] | inhibition [2] [%] | Ki (Adenosine receptor A3 [3]) [µM] | Ki (Adenosine receptor A2a [4]) [µM] | inhibition [5] [%] | Ki (Adenosine receptor A3 [6]) [µM] | inhibition [7] [%]
1 | Oc1nc2ccccc2c2nn(-c3ccc(F)cc3)cc12 | > 1 | > 1 | 10 | 10 | 0.027 | > 1 | 10 |  | 
2 | Cc1ccc(-n2cc3c(=O)[nH]c4ccccc4c3n2)cc1 | > 1 | > 1 |  |  |  | > 1 |  |  | 
3 | Oc1nc2ccccc2c2nn(-c3ccc(Cl)cc3)cc12 | > 1 | > 1 | 1 | 1 | 0.019 | > 1 | 4 |  | 
4 | CCc1ccc(-n2cc3c(O)nc4ccccc4c3n2)cc1 |  |  | 1 | 13 |  |  | 12 |  | 
5 | Sc1nc2ccccc2c2nn(-c3ccccc3)cc12 | > 1 | > 1 | 8 | 11 | 0.22 | > 1 | 14 |  | 
6 | COc1ccc(-n2cc3c(O)nc4ccccc4c3n2)cc1 | > 1 | > 1 | 1 | 2 | 0.016 | > 1 | 1 | 0.042 | 
7 | CCc1ccc(-n2cc3c(=O)[nH]c4ccccc4c3n2)cc1 | > 1 | > 1 |  |  | 0.157 | > 1 |  |  | 
8 | Cc1ccc(-n2cc3c(O)nc4ccccc4c3n2)cc1 |  |  | 1 | 2 |  |  | 3 |  | 
9 | COc1nc2ccccc2c2nn(-c3ccccc3)cc12 | > 1 | > 1 | 5 | 10 | 0.166 | > 1 | 16 |  | 
10 | Oc1nc2ccccc2c2nn(-c3ccccc3)cc12 | > 1 | > 1 | 2 | 1 | 0.027 | > 1 |  | 0.055 | 5
11 | c1ccc(CNc2nc3ccccc3c3nn(-c4ccccc4)cc23)cc1 | > 1 | > 1 | 2 | 1 | 0.125 | > 1 | 4 |  | 
12 | Oc1nc2ccccc2c2nn(-c3ccccc3Cl)cc12 | > 1 | > 1 | 1 | 8 | 0.044 | > 1 | 3 |  | 
13 | c1ccc(-n2cc3cnc4ccccc4c3n2)cc1 | > 1 | > 1 | 3 | 1 | 0.212 | > 1 | 5 |  | 

Source: ChEMBL document CHEMBL1140344, “New 2-arylpyrazolo[4,3-c]quinoline derivatives as potent and selective human A3 adenosine receptor antagonists” (J Med Chem, 2005)
